This passage reports Activity, IC50 and MIC results from ChEMBL document CHEMBL1157404, “Linear and cyclic peptides from the entomopathogenic bacterium Xenorhabdus nematophilus” (J Nat Prod, 2008).

Converted amounts (≈) assume the structure as drawn. The source made the active and inactive calls. No cut-off for these calls is given here. Bridge positions count the residues as written; N and C are the ends. Square brackets hold non-standard residues; d marks the D form. Peptide text beside a SMILES is read from it. * marks the point of attachment. NMeF = CN[C@@H](Cc1ccccc1)C(=O)O; NMeL = CN[C@@H](CC(C)C)C(=O)O; NHPhenethyl = c1ccc(CCN*)cc1; PhAc = O=C(Cc1ccccc1)*; βAla = NCCC(=O)O

Test [1] relates to Bacillus subtilis. As to the kind of experiment: Antibacterial activity against Bacillus subtilis DSM 347 at 40 ug/mL. Type of test: functional, organism-based.
In test [2] the test system is Erwinia amylovora. In words: Antibacterial activity against Erwinia amylovora at 40 ug/mL. Type of test: functional, organism-based.
The subject of test [3] is Ralstonia solanacearum. In words: Antibacterial activity against Ralstonia solanacearum DSM 9544 at 40 ug/mL. Type of test: functional, organism-based.
The subject of test [4] is Pseudomonas fluorescens. As to the kind of experiment: Antibacterial activity against Pseudomonas fluorescens NCIMB 10586 at 40 ug/mL. Type of test: functional, organism-based.
The test system of another test is Escherichia coli. As to the kind of experiment: Antibacterial activity against Escherichia coli K12 DSM 489 at 40 ug/mL. Type of test: functional, organism-based.
The next test concerns Nakaseomyces glabratus. In words: Antifungal activity against Candida glabrata DSM 6425 at 40 ug/mL. Type of test: functional, organism-based.
For test [5], the system named is Xanthomonas campestris. In words: Antibacterial activity against Xanthomonas campestris DSM 2405 at 40 ug/mL. Type of test: functional, organism-based.
Test [6] has as its system Pseudomonas syringae. As to the kind of experiment: Antibacterial activity against Pseudomonas syringae var.aptata DSM 50252 at 40 ug/mL. Type of test: functional, organism-based.
Test [7] has as its system Mammaliicoccus lentus. As to the kind of experiment: Antibacterial activity against Staphylococcus lentus DSM 6672 at 40 ug/mL. Type of test: functional, organism-based.
The next test deals with Artemia salina. In words: Toxicity against Artemia salina assessed as number of immotile nauplii per well after 24 hrs. The format is organism-based. The essentials:
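Compounds were serially diluted 2-fold over 50 to 0.781 µg/well in microplate wells, and the wells were dried before the brine shrimp nauplii were exposed.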

The subject of test [8] is Xanthomonas campestris. As to the kind of experiment: Antibacterial activity against Xanthomonas campestris DSM 2405. The format is functional.
The subject of test [9] is Pseudomonas syringae. In words: Antibacterial activity against Pseudomonas syringae var.aptata DSM 50252. The format is functional.
Test [10] concerns Mammaliicoccus lentus. In words: Antibacterial activity against Staphylococcus lentus DSM 6672. The format is functional.
In test [11] the test system is Bacillus subtilis. In words: Antibacterial activity against Bacillus subtilis DSM 347. Type of test: functional.
For test [12], the system named is Pseudomonas fluorescens. As to the kind of experiment: Antibacterial activity against Pseudomonas fluorescens NCIMB 10586. The format is functional.
The test system of test [13] is Erwinia amylovora. As to the kind of experiment: Antibacterial activity against Erwinia amylovora. The format is functional.
The next test has as its system Galleria mellonella. As to the kind of experiment: Insecticidal activity against Galleria mellonella after 6 days. Type of test: functional, organism-based. In outline: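 Oral toxicity test on greater wax moth larvae. Compounds were dissolved at 1 mg/mL in 50% aqueous EtOH. Larvae were held at 35 °C for 6 days, then mortality and ability to spin silk were recorded. Four replicates were run, with two for one compound.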

For test [14], the system named is Ralstonia solanacearum. In words: Antibacterial activity against Ralstonia solanacearum DSM 9544. Type of test: functional.

For orientation: IC50 means the concentration needed to halve the response being measured. With `CN[C@@H](CC(C)C)C(=O)N(C)[C@@H](Cc1ccccc1)C(=O)NCCc1ccccc1` [XENORTIDE A] (H-[NMeL]-[NMeF]-NHPhenethyl), the result with Bacillus subtilis [1], in the test with Erwinia amylovora [2], in the test on Ralstonia solanacearum [3], in the test with Pseudomonas fluorescens [4], in the test on Escherichia coli and in the test with Nakaseomyces glabratus was inactive. Also, the result in the test on Xanthomonas campestris [5], in the test on Pseudomonas syringae [6] and in the test with Mammaliicoccus lentus [7] was inactive. Moreover, the IC50 in the test on Artemia salina worked out at 200 µg/mL (≈ 488 µM).

The term MIC denotes the lowest concentration found to suppress growth. `CC(C)CC(NC(=O)[C@@H](O)[C@@H](O)C1CCCN1)C1Cc2cccc(O)c2C(=O)O1` (stereo partly specified): the values for the MIC against Xanthomonas campestris [8], in the test on Pseudomonas syringae [9] and with Bacillus subtilis [11] were 40 µg/mL (≈ 98.4 µM), 40 µg/mL (≈ 98.4 µM) and 20 µg/mL (≈ 49.2 µM), respectively. In the test on Mammaliicoccus lentus [10], this compound displayed an Activity of 70%. Also, in the test with Artemia salina, the IC50 came to 9 µg/mL (≈ 22.1 µM).

`C[C@H]1OC(=O)CCNC(=O)[C@H](Cc2c[nH]c3ccccc23)NC(=O)[C@H](Cc2c[nH]c3ccccc23)NC(=O)[C@H]1NC(=O)Cc1ccccc1` [XENEAMATIDE] (PhAc-TWW[βAla]; ester 1-C): the MIC in the test on Pseudomonas fluorescens [12], in the test with Erwinia amylovora [13], against Pseudomonas syringae [9], in the test on Ralstonia solanacearum [14] and against Bacillus subtilis [11] was 10 µg/mL (≈ 15.1 µM) in each case. The result with Galleria mellonella was Active.

Regarding `CC[C@H](C)C(=O)C(=O)NCCc1c[nH]c2ccccc12` [NEMATOPHIN], the outcome in the test on Bacillus subtilis [1], with Erwinia amylovora [2], in the test on Ralstonia solanacearum [3], in the test on Pseudomonas fluorescens [4], in the test with Escherichia coli and in the test with Nakaseomyces glabratus was inactive. For the same compound, the result in the test with Xanthomonas campestris [5], with Pseudomonas syringae [6] and in the test on Mammaliicoccus lentus [7] was inactive. In addition, the IC50 in the test on Artemia salina is 50 µg/mL (≈ 184 µM).

Regarding `CN[C@@H](CC(C)C)C(=O)N(C)[C@@H](Cc1ccccc1)C(=O)NCCc1c[nH]c2ccccc12` [XENORTIDE B], the outcome in the test with Bacillus subtilis [1], in the test with Erwinia amylovora [2], with Ralstonia solanacearum [3], in the test on Pseudomonas fluorescens [4], in the test on Escherichia coli and in the test on Nakaseomyces glabratus was inactive. The outcome in the test on Xanthomonas campestris [5], with Pseudomonas syringae [6] and in the test with Mammaliicoccus lentus [7] was inactive. Besides, the IC50 with Artemia salina amounted to 200 µg/mL (≈ 446 µM).
